Results pooled from the literature.
Each line is one published result; the experiments were not run side by side.
Target: Insulin receptor (INSR, Homo sapiens, UniProt P06213)

COc1cnc(Nc2cccc(S(N)(=O)=O)c2)nc1N1CCN(c2ccccc2)CC1
remaining binding (binding, competition with immobilised ligand; 1 µM): 81%

CN(C)c1ncc(F)c(-c2cnn3ncccc23)n1
remaining binding (binding; 1 µM): 81%

O=C(NCCCN1CCOCC1)c1ccc(Nc2nccc(-c3cc4ccccc4s3)n2)cc1
remaining binding (binding, competition with immobilised ligand; 1 µM): 95%

Cn1nc(C(F)(F)F)cc1-c1cnc(N2CCc3cc(S(=O)(=O)Nc4c(F)cc(Cl)cc4F)cc(N4CCCC4=O)c32)nc1
remaining binding (cell-free assay, competition with immobilised ligand; 1 µM): 89%

c1cnn2ncc(-c3ccnc(N4CCC45COC5)n3)c2c1
remaining binding (binding; 1 µM): 73%

N#Cc1ccccc1CSc1nnc2c(n1)[nH]c1ccccc12
remaining binding (binding, competition with immobilised ligand; 10 µM): 88%

O=C(NCCCN1CCOCC1)c1ccc(Nc2ncc(Cl)c(-c3ccc(Cl)s3)n2)cc1
remaining binding (binding, competition with immobilised ligand; 1 µM): 29%

F[C@@H]1CCN(c2nccc(-c3cnn4ncccc34)n2)C1
remaining binding (binding; 1 µM): 91%

Nc1c(C(=O)NCc2ccc(C(=O)NCCCC3CCCCC3)cc2)cnn1-c1ccccc1
remaining binding (cell-free assay, competition with immobilised ligand; 0.1 µM): 100%

O=C(NCC1CCOCC1)c1n[nH]cc1NC(=O)c1c(F)cccc1F
remaining binding (binding, competition with immobilised ligand; 1 µM): 100%

c1cncc(-c2cccc(Nc3nccc(NC4CCCCC4)n3)c2)c1
remaining binding (binding, competition with immobilised ligand; 10 µM): 27%

C[C@@H]1CN(c2ccc3ncc(-c4ccc5[nH]nc(C6CC6)c5c4)n3n2)C[C@H](C)O1
remaining binding (binding, competition with immobilised ligand; 0.5 µM): 81%

CC1CCCN1c1nccc(-c2cnn3ncccc23)n1 (stereo not shown)
remaining binding (binding; 1 µM): 86%

CC(=O)N1CCC(c2ccc(C(=O)NC3=NCCN3)cc2C(F)(F)F)CC1
remaining binding (cell-free assay, competition with immobilised ligand; 1 µM): 100%

O=C(c1ccc(Nc2ncc(Cl)c(-c3cc4ccccc4s3)n2)cc1)N1CCC(N2CCCC2)CC1
remaining binding (binding, competition with immobilised ligand; 1 µM): 6.1%

CCCOc1ccc([C@@H]2[C@@H](C(=O)O)[C@H](c3ccc4c(c3)OCO4)CN2CC(=O)Nc2c(CC)cccc2CC)cc1
remaining binding (cell-free assay, competition with immobilised ligand; 1 µM): 89%

N[C@H]1CCN(c2nccc(-c3cnn4ncccc34)n2)C1
remaining binding (binding; 1 µM): 85%

CN([C@@H]1CCc2c(CC(=O)O)c3ccccc3n2C1)S(=O)(=O)c1ccc(F)cc1
remaining binding (cell-free assay, competition with immobilised ligand; 1 µM): 100%

C[C@@H]1CCN(c2nccc(-c3cnn4ncccc34)n2)C1
remaining binding (binding; 1 µM): 72%

COc1ncc2cc3ccccc3nc2c1C#N
remaining binding (cell-free assay, competition with immobilised ligand; 5 µM): 100%

C=CC(=O)N1CCC(C(=O)NCC(=O)N2CCN(c3nc(-c4cnc(N)nc4C(F)F)nc(N4CCOCC4)n3)CC2)CC1
remaining binding (binding, competition with immobilised ligand; 1 µM): 99%

CC(=O)C1=C(C)N(c2cccc(C(F)(F)F)c2)C(=O)N[C@@H]1c1ccc(C#N)nc1
remaining binding (cell-free assay, competition with immobilised ligand; 1 µM): 89.3%

CN(CCCC(F)(F)F)c1nccc(-c2cnn3ncccc23)n1
remaining binding (binding; 1 µM): 78%

Cc1cc(-n2nc(Cc3cc(F)cc(C(F)(F)F)c3)nc2C)ccc1C(N)=O
remaining binding (cell-free assay, competition with immobilised ligand; 1 µM): 99%

CCN1CCN(Cc2ccc(C(=O)Nc3ccc(C)c(Oc4ccc5c(c4)CC(=O)N5)c3)cc2C(F)(F)F)CC1
remaining binding (binding, competition with immobilised ligand; 1 µM): 77%
